Results reported in ChEMBL document CHEMBL3352343, “Structure-activity relationships of oxysterol-derived pharmacological chaperones for Niemann-Pick type C1 protein” (Bioorg Med Chem Lett, 2014).

System: T1, NPC1-like intracellular cholesterol transporter 1 (Homo sapiens), Q9UHC9 [I1061T]
T1 sequence (whole entry): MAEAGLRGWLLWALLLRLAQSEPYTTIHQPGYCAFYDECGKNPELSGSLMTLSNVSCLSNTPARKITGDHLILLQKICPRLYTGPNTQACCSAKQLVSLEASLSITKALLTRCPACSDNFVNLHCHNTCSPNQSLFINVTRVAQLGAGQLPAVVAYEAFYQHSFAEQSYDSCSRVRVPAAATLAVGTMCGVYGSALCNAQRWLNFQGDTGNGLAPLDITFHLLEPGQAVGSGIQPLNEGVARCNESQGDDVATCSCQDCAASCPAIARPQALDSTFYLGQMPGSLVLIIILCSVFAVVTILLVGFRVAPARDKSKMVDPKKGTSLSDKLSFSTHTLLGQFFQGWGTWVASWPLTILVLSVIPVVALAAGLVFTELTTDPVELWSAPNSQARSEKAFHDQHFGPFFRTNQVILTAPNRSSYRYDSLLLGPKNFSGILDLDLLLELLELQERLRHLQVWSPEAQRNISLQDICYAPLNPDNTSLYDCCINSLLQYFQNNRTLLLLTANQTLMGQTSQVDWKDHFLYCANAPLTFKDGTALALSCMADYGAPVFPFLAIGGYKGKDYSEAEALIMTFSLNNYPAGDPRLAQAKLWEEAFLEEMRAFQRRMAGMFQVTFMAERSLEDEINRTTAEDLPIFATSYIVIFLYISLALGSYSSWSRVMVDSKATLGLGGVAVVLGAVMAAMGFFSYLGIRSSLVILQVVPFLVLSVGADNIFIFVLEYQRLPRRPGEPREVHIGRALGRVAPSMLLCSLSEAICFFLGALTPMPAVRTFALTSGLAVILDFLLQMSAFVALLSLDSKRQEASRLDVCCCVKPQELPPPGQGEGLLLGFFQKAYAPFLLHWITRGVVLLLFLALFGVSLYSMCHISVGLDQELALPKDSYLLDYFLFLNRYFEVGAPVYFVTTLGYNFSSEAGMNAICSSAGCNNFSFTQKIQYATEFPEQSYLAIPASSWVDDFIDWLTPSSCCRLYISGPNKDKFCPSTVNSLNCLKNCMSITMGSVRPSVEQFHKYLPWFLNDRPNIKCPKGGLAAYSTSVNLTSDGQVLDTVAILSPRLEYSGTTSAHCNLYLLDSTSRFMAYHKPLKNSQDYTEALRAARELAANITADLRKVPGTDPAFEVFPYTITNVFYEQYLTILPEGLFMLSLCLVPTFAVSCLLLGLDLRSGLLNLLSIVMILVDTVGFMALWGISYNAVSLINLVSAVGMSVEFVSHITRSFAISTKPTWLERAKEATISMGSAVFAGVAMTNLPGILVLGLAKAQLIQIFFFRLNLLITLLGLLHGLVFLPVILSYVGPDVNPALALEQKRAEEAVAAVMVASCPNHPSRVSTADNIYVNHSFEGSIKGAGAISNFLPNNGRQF
Test: Binding affinity to FLAG/tGFP-tagged NPC1 I1061T mutant (unknown origin) expressed in HEK293 cells assessed as localization after 24 hrs by fluorescence microscopy
Assay type: cell-based
How it was run: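 HEK293 cells stably expressing NPC1 I1061T-tGFP were exposed to compound for 24 h, fixed, and nuclei stained with Hoechst 33342. In the images, each cell was scored by tGFP pattern: ER 0, mixed ER+vesicle 0.5, vesicular 1. Scores were averaged to give the vesicular-localization percentage, and EC50 was taken from concentration-response. Data are mean ± standard deviation of three independent experiments.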

C[C@H](CCCC(C)(C)O)[C@H]1CC[C@H]2[C@@H]3CC=C4C[C@@H](O)CC[C@]4(C)[C@H]3CC[C@]12C was tested, and the Activity was “Dose-dependent effect”.
